Results reported in ChEMBL document CHEMBL4680269, “N-benzylpiperidinol derivatives as novel USP7 inhibitors: Structure-activity relationships and X-ray crystallographic studies” (Eur J Med Chem, 2020).
Active and inactive are the calls of the source. The calls are words filed in the database; no cut-off is given here.

Legend:
[1] = target: Ubiquitin carboxyl-terminal hydrolase isozyme L1 (Homo sapiens) (UniProt P09936); test: Inhibition of UCH-L1 (unknown origin) at 20 uM
[2] = target: T1, Ubiquitin carboxyl-terminal hydrolase isozyme L5 (Homo sapiens) (UniProt Q9Y5K5); test: Inhibition of UCH-L5 (unknown origin) at 20 uM
T1 sequence (whole entry): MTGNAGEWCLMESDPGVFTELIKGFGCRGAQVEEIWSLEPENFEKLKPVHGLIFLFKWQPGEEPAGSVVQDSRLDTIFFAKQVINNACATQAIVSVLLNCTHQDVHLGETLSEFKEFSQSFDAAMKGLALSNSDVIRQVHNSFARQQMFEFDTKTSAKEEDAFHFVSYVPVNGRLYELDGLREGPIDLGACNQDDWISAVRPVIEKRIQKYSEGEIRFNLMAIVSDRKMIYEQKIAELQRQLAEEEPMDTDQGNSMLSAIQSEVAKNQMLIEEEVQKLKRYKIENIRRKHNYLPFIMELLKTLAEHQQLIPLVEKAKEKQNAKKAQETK

[3] = target: Ubiquitin carboxyl-terminal hydrolase 11 (Homo sapiens) (UniProt P51784); test: Inhibition of USP11 (unknown origin) at 20 uM
[4] = target: T2, Ubiquitin carboxyl-terminal hydrolase 2 (Homo sapiens) (UniProt O75604); test: Inhibition of USP2 (unknown origin) at 20 uM
T2 sequence (whole entry): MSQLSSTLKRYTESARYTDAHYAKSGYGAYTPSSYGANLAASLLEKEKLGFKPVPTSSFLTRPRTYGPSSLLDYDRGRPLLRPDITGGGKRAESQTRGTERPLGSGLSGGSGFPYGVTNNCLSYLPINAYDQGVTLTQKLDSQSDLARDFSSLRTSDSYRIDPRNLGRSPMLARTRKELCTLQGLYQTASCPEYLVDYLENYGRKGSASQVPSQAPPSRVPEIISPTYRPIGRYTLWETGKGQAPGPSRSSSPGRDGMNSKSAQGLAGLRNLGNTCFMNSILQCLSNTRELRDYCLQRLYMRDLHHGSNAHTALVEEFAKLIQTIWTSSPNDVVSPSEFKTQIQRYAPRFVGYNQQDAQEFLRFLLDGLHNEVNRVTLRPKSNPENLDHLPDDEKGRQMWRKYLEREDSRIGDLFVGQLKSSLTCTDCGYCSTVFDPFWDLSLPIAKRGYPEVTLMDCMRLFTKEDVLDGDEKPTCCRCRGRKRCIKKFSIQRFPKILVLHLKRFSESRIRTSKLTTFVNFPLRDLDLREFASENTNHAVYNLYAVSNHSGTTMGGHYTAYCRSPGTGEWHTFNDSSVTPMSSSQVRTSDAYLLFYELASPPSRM

[5] = target: T3, Ubiquitin carboxyl-terminal hydrolase 25 (Homo sapiens) (UniProt Q9UHP3); test: Inhibition of USP25 (unknown origin) at 20 uM
T3 sequence (whole entry): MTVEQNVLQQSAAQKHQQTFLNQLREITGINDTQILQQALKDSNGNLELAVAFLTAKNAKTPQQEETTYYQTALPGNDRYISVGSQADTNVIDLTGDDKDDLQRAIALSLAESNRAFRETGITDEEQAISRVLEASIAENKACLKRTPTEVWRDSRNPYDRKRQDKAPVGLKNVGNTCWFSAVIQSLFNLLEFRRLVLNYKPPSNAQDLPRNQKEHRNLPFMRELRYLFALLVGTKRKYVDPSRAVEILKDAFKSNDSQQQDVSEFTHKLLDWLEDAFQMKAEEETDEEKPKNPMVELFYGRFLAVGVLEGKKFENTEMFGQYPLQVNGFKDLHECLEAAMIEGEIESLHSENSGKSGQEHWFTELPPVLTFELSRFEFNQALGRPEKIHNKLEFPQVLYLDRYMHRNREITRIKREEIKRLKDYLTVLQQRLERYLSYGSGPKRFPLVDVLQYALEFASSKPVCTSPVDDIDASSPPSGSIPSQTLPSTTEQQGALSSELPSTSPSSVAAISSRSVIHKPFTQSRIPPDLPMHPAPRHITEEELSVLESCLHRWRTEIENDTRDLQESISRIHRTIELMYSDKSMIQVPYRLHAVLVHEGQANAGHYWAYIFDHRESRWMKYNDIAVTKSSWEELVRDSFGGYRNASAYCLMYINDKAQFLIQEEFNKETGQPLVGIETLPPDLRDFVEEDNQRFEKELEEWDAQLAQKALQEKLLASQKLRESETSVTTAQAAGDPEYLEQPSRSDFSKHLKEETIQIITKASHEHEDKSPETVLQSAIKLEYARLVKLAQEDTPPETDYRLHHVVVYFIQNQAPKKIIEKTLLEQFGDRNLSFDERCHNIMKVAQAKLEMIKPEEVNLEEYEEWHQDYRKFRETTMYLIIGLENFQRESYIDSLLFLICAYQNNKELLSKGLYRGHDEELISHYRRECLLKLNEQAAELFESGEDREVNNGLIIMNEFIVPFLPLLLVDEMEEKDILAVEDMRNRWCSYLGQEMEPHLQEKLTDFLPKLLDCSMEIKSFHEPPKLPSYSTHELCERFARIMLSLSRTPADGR

[6] = target: T4, Ubiquitin carboxyl-terminal hydrolase 28 (Homo sapiens) (UniProt Q96RU2); test: Inhibition of USP28 (unknown origin) at 20 uM
T4 sequence (whole entry): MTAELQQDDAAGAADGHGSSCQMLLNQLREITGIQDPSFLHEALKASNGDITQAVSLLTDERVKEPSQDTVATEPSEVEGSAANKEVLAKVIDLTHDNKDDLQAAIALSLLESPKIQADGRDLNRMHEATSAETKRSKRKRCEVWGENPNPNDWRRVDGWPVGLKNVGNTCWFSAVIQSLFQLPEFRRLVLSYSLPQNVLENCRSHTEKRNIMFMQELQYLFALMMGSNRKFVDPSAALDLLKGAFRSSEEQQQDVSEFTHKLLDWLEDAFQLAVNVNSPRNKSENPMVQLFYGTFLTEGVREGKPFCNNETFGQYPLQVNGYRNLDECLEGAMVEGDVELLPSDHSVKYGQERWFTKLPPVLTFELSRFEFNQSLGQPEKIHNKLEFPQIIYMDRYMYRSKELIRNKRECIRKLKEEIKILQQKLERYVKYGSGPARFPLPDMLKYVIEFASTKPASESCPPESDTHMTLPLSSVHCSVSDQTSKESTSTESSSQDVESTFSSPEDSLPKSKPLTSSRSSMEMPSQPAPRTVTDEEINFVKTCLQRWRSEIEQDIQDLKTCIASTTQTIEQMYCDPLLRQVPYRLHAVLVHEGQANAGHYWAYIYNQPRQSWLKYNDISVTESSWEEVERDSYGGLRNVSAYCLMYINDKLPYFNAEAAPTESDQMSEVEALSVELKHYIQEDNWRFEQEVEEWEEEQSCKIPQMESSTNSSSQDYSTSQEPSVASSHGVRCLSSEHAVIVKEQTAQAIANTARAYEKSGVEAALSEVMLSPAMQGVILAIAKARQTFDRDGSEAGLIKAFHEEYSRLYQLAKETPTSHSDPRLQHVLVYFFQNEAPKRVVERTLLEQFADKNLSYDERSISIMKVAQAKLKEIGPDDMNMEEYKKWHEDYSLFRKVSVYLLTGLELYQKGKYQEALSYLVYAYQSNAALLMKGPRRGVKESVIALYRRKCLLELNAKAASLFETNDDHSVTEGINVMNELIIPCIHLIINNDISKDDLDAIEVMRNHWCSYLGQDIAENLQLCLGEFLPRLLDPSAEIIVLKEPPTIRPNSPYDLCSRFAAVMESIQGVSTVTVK

LNCaP = test: Antiproliferative activity against human LNCaP cells assessed as reduction in cell viability incubated for 6 days by cell-titer glo assay; type: functional, cell-based; details: 144 h
How it was run: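 LNCaP seeded at 2500 cells/well in 96-well plates, treated 24 h later with a range of compound concentrations for 6 days. Viability by CellTiter-Glo; IC50 from curve fitting.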

RS4-11 = test: Antiproliferative activity against human RS4-11 cells assessed as reduction in cell viability incubated for 3 days by cell-titer glo assay; type: functional, cell-based; details: RS4-11, 72 h
How it was run: (§1)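 Cells seeded in 96-well plates (RS4;11 5000 cells/well; HCT-116, Huh7, K562, NB4 2000 cells/well), dosed after 24 h with a range of compound concentrations for 3 days. Viability read by CellTiter-Glo luminescence; IC50 from curve fitting.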

HCT-116 = test: Antiproliferative activity against human HCT-116 cells assessed as reduction in cell viability incubated for 3 days by cell-titer glo assay; type: functional, cell-based; details: HCT-116, 72 h; how it was run: as §1
NB-4 = test: Antiproliferative activity against human NB-4 cells assessed as reduction in cell viability incubated for 3 days by cell-titer glo assay; type: functional, cell-based; details: NB-4, 72 h; how it was run: as §1
[7] = Antiproliferative activity against human K562 cells assessed as reduction in cell viability incubated for 3 days by cell-titer glo assay; type: functional, cell-based; details: K562, 72 h; how it was run: as §1
Huh-7 = test: Antiproliferative activity against human HuH-7 cells assessed as reduction in cell viability incubated for 3 days by cell-titer glo assay; type: functional, cell-based; details: Huh-7, 72 h; how it was run: as §1

Chain of Ubiquitin carboxyl-terminal hydrolase isozyme L1 (Homo sapiens) (P09936 whole entry, looked up): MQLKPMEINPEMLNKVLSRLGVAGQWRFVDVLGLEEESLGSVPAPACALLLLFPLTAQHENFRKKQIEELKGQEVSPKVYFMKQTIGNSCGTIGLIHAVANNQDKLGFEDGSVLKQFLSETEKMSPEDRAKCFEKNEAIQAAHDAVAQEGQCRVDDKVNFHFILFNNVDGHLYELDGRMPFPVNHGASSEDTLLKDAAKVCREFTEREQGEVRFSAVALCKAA
Chain of Ubiquitin carboxyl-terminal hydrolase 11 (Homo sapiens) (P51784 whole entry): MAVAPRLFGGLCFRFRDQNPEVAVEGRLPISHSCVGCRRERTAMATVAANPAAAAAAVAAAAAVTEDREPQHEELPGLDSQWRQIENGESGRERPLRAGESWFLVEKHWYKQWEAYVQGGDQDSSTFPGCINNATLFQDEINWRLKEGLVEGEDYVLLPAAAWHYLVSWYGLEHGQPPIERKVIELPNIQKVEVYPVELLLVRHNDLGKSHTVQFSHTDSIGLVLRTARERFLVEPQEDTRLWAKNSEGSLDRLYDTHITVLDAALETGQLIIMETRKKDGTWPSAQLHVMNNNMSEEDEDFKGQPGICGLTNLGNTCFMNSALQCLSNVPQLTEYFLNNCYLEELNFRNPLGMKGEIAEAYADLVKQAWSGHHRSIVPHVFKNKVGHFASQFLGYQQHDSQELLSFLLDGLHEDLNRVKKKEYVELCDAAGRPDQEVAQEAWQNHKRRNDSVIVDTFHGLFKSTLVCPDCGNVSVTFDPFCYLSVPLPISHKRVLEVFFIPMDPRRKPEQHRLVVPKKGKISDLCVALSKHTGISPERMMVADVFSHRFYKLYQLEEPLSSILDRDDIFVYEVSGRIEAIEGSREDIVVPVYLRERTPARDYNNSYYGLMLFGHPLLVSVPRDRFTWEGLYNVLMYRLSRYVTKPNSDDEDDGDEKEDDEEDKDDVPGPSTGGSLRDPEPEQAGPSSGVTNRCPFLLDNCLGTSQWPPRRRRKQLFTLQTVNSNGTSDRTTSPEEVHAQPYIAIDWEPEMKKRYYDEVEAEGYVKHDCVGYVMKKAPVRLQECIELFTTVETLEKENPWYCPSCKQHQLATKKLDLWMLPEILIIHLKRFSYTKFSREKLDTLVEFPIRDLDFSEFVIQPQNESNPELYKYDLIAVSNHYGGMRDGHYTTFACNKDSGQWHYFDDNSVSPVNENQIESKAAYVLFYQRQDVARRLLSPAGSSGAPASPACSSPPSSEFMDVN

inhibition [1]: inactive
inhibition [2]: inactive
inhibition [3]: inactive
inhibition [4]: inactive
inhibition [5]: inactive
inhibition [6]: inactive
IC50 (LNCaP): 0.0201 µM
IC50 (RS4-11): 0.0069 µM
IC50 (HCT-116): > 50 µM
IC50 (Huh-7): 10.7 µM
Compound: C[C@H](CC(=O)N1CCC(O)(Cn2cnc3c(-c4ccc(CN)cc4)n(C)nc3c2=O)CC1)c1ccccc1
IC50 (NB-4): > 50 µM
IC50 [7]: 24.1 µM
